ChEMBL document CHEMBL1154529, “Conformationally constrained opioid ligands: the Dmt-Aba and Dmt-Aia versus Dmt-Tic scaffold” (Bioorg Med Chem Lett, 2009)
Residues, ends and D or L forms follow the SMILES beside them.

Legend:
[1] = biological target: Delta-type opioid receptor (Rattus norvegicus, UniProt P33533); experiment: Displacement of [3H]DPDPE from delta opioid receptor in Sprague-Dawley rat brain synaptosomal membranes; type: cell membranes, Membrane
Summary of the method: (§1)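 Radioligand competition in rat brain synaptosomal preparations. Peptides tested at five to eight graded doses, each assay in duplicate, repeated three to six times on several different synaptosomal preparations. Ki calculated by Cheng–Prusoff; mean ± SEM.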

[2] = organism: Rattus norvegicus; experiment: Selectivity ratio of Ki for Sprague-Dawley rat delta opioid receptor to Ki for Sprague-Dawley rat mu opioid receptor
[3] = biological target: Mu-type opioid receptor (Rattus norvegicus, UniProt P33535); experiment: Displacement of [3H]DAMGO from mu opioid receptor in Sprague-Dawley rat brain synaptosomal membranes; type: cell membranes, Membrane; summary of the method: as §1
Sequence of Mu-type opioid receptor (Rattus norvegicus, UniProt P33535) (P33535 whole entry): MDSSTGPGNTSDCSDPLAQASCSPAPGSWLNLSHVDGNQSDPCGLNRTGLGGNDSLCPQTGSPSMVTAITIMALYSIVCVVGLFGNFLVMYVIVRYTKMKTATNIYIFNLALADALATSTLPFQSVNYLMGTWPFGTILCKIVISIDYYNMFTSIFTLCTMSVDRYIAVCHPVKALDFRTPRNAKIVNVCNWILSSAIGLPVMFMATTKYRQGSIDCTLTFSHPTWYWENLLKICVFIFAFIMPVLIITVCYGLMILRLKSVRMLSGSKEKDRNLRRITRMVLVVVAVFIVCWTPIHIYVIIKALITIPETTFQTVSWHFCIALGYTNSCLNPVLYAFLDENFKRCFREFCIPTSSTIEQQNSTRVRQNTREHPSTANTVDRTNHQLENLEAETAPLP

[4] = biological target: Mu-type opioid receptor (Cavia porcellus, UniProt P97266); experiment: Agonist activity at mu opioid receptor in Hartley guinea pig assessed as inhibition of electrically evoked ileum contraction by GPI test; type: functional, tissue-based
Sequence of Mu-type opioid receptor (Cavia porcellus, UniProt P97266) (P97266 whole entry): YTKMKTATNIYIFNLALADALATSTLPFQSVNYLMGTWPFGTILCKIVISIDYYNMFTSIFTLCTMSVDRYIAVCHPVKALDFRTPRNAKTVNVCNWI
Summary of the method: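 Isolated tissue bioassays: mouse vas deferens (delta) and guinea-pig ileum (mu). Agonism expressed as IC50 read from dose–response curves. Internal standards were deltorphin C (MVD) and dermorphin (GPI). Mean ± SEM of at least six fresh tissue samples.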

[5] = organism: Rattus norvegicus; experiment: Selectivity ratio of Ki for Sprague-Dawley rat mu opioid receptor to Ki for Sprague-Dawley rat delta opioid receptor
[6] = biological target: T1, Delta-type opioid receptor (Mus musculus, UniProt P32300); experiment: Agonist activity at delta opioid receptor in mouse assessed as inhibition of electrically evoked vas-deferens contraction by MVD test
T1 sequence (P32300 whole entry): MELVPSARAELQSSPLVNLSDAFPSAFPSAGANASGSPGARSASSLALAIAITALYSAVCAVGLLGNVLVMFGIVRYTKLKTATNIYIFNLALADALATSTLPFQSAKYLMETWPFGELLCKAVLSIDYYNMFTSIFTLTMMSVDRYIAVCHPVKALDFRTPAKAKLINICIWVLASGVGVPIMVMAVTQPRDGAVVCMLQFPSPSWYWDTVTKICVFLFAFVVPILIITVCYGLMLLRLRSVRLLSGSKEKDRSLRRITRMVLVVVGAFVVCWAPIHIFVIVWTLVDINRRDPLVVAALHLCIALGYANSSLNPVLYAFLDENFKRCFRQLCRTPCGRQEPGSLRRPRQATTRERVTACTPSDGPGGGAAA

[7] = biological target: T1, Delta-type opioid receptor; experiment: Antagonist activity at delta opioid receptor in mouse assessed as effect on electrically evoked vas-deferens contraction by MVD test; type: functional; conditions: read-out: pA2 (converted)

Sequence of Delta-type opioid receptor (Rattus norvegicus, UniProt P33533) (P33533 whole entry): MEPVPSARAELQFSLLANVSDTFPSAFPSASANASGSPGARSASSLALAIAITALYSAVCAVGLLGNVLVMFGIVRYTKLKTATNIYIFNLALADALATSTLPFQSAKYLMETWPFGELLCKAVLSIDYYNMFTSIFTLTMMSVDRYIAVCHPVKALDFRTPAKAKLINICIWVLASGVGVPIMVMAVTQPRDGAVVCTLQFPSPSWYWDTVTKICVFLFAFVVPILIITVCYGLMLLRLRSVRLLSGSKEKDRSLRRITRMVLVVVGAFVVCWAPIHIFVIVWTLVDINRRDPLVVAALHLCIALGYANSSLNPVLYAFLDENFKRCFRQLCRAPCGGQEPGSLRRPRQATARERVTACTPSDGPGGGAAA

Row | Structure (SMILES) | Ki [1] | Ratio Ki [2] | Ki [3] | IC50 [4] | Ratio Ki [5] | IC50 [6] | Kb [7]
1 | Cc1cc(O)cc(C)c1C[C@H](N)C(=O)N[C@H]1Cc2ccccc2CN([C@@H](CCCCN)C(=O)NCc2ccccc2)C1=O | 0.29 µM | 29 | 0.0101 µM | 3.27 µM | – | – | –
2 | Cc1cc(O)cc(C)c1C[C@H](N)C(=O)N[C@H]1Cc2c([nH]c3ccccc23)CN(CC(=O)OCc2ccccc2)C1=O | 4.06 µM | 17 | 0.244 µM | – | – | – | –
3 | Cc1cc(O)cc(C)c1C[C@H](N)C(=O)N[C@@H]1Cc2c([nH]c3ccccc23)CN(CC(=O)O)C1=O | 0.72 µM | – | 2.9 µM | – | 4 | – | –
4 | Cc1cc(O)cc(C)c1C[C@H](N)C(=O)N[C@H]1Cc2ccccc2CNC1=O | 0.368 µM | 30 | 0.0124 µM | 0.631 µM | – | – | –
5 | Cc1cc(O)cc(C)c1C[C@H](N)C(=O)N[C@@H]1Cc2c([nH]c3ccccc23)CN(CC(=O)NCc2ccccc2)C1=O | 0.161 µM | 48 | 0.00335 µM | 0.0149 µM | – | 1.5 µM | –
6 | Cc1cc(O)cc(C)c1C[C@H](N)C(=O)N[C@H]1Cc2ccccc2CN([C@@H](CC(=O)O)C(=O)NCc2ccccc2)C1=O | 1.48 µM | 2.3 | 0.63 µM | – | – | – | –
7 | Cc1cc(O)cc(C)c1C[C@@H](C(=O)N[C@@H]1Cc2c([nH]c3ccccc23)CN(CC(=O)NCc2ccccc2)C1=O)N(C)C | 0.681 µM | 5 | 0.133 µM | – | – | – | –
8 | Cc1cc(O)cc(C)c1C[C@@H](C(=O)N[C@H]1Cc2c([nH]c3ccccc23)CN(CC(=O)O)C1=O)N(C)C | 0.00664 µM | – | 0.875 µM | > 20 µM | 132 | > 20 µM | 0.00501 µM
9 | Cc1cc(O)cc(C)c1C[C@H](N)C(=O)N1Cc2ccccc2C[C@H]1C(=O)NCC(=O)NCc1ccccc1 (HELM PEPTIDE1{[Cc1cc(O)cc(C)c1C[C@H](N)C(=O)[*:2]].[Tic].G.[c1ccc(CN[*:1])cc1]}$$$$V2.0) | – | – | – | – | 5.2 | – | 0.000501 µM
10 | Cc1cc(O)cc(C)c1C[C@@H](C(=O)N[C@H]1Cc2ccccc2CNC1=O)N(C)C | 0.0205 µM | – | 0.0649 µM | > 20 µM | 3.2 | > 20 µM | 0.0631 µM
11 | Cc1cc(O)cc(C)c1C[C@@H](C(=O)N[C@@H]1Cc2c([nH]c3ccccc23)CN(CC(=O)O)C1=O)N(C)C | 1.15 µM | – | 10.1 µM | – | 8.8 | – | –
12 | Cc1cc(O)cc(C)c1C[C@H](N)C(=O)N[C@H]1Cc2ccccc2CN(CC(=O)NCc2ccccc2)C1=O | 0.011 µM | 24 | 0.00046 µM | – | – | – | –
13 | Cc1cc(O)cc(C)c1C[C@H](N)C(=O)N[C@H]1Cc2c([nH]c3ccccc23)CN(CC(=O)O)C1=O | 0.806 µM | – | 1.45 µM | > 20 µM | 1.8 | – | –
14 | Cc1cc(O)cc(C)c1C[C@H](N)C(=O)N[C@H]1Cc2c([nH]c3ccccc23)CN(CC(=O)NCc2ccccc2)C1=O | 0.358 µM | 7.2 | 0.05 µM | 1.8 µM | – | – | –
